In paper PMC5655776 (Journal of Clinical Pharmacology, 2017):
Read-outs that look alike come from different tables or passages of the source.

Tests used:
[1] = major circulating metabolites of ertugliflozin; cited from earlier work
[2] = type: in vivo, human; conditions: for MRAUCinf (metabolite‐to‐parent ratio for AUC): corrected for molecular weight, geometric mean (geometric %CV)
[3] = tested on: urinary glucose excretion; test: Change from baseline in 24-hour urinary glucose excretion; type: in vivo, human; conditions: for Change from baseline to day 1 in 24‐hour urinary glucose excretion, geometric mean / Change from baseline to day 1 in 24‐hour urinary glucose excretion, mean (SD) / Change from baseline to day 1 in 24‐hour urinary glucose excretion, median: 15 mg single oral dose
In short: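 Single oral 15 mg dose given as three 5-mg tablets after a 4-hour fast. Baseline urine was collected on day –2 (–48 to –24 h) and post-dose urine in 0‑4, 4‑8, 8‑12 and 12‑24 h intervals, with glucose measured centrally. 24-h UGE is the sum of the intervals. Log-transformed change was compared by 1-way ANOVA against T2DM with normal renal function, without plasma glucose correction. eGFR bands: mild 60‑89, moderate 30‑59 mL/min.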

[4] = tested on: SGLT2‐mediated glucose transport; test: 24-hour inhibition of glucose reabsorption; type: in vivo, human; conditions: day 1
[5] = cited from earlier work
[6] = Urinary excretion and renal clearance of ertugliflozin and metabolites; type: in vivo, human; conditions: subjects with normal renal function
[7] = as high as 300 mg (single dose), 100 mg once daily (up to 14 days), 25 mg once daily (up to 12 weeks); ref data on file, 9, 10; cited from earlier work
[8] = tested on: T2DM and healthy subjects; test: Safety and tolerability of a single 15-mg dose; type: in vivo, human
In short: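 Open-label, nonrandomized single oral 15 mg dose (three 5-mg tablets) after a 4-hour fast. Usual antihyperglycemic agents were given 4 h post-dose. AEs were recorded throughout and coded with MedDRA 17.1. ECGs were taken at screening, predose and day 5. Sitting and supine/standing blood pressure and pulse were taken predose and at 1, 2, 4 and 96 h post-dose.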

[9] = T2DM, moderate renal impairment
[10] = single 15‐mg dose, all renal function groups

For CCOc1ccc(Cc2cc([C@]34OC[C@](CO)(O3)[C@@H](O)[C@H](O[C@@H]3O[C@H](C(=O)O)[C@@H](O)[C@H](O)[C@H]3O)[C@H]4O)ccc2Cl)cc1 [PF‐06481944, 3‐O‐β‐glucuronide], the “pharmacological activity of metabolite” value [1] is given as “pharmacologically inactive”, the “median tmax range of metabolites” value ([2]; after ertugliflozin 15 mg, across all groups) is given as 2 to 4 h and the “MRAUCinf (metabolite‐to‐parent ratio for AUC)” value ([2]; T2DM, mild renal impairment) is given as 0.98 (45). For the same compound, the “MRAUCinf (metabolite‐to‐parent ratio for AUC)” value [2, 9] was 1.26 (52), the “MRAUCinf (metabolite‐to‐parent ratio for AUC)” value ([2]; T2DM, normal renal function) was 0.93 (39) and the “MRAUCinf (metabolite‐to‐parent ratio for AUC)” value ([2]; T2DM, severe renal impairment) was 1.03 (37). The “MRAUCinf (metabolite‐to‐parent ratio for AUC)” value ([2]; healthy, normal renal function) was 0.64 (29).
With CCOc1ccc(Cc2cc([C@]34OC[C@](CO)(O3)[C@@H](O)[C@H](O)[C@H]4O)ccc2Cl)cc1 [ertugliflozin, Ertugliflozin] the “Change from baseline to day 1 in 24‐hour urinary glucose excretion, geometric mean” value ([3]; T2DM, mild renal impairment) was 35.98 g, the “Change from baseline to day 1 in 24‐hour urinary glucose excretion, mean (SD)” value (from here on “Change from baseline … (SD)”) ([3]; T2DM, mild renal impairment) was 48.67 (37.72) g and the “Change from baseline to day 1 in 24‐hour urinary glucose excretion, median” value (from here on “Change from baseline … median”) ([3]; T2DM, mild renal impairment) was 36.4 g. For the same compound, the “Change from baseline to day 1 in 24‐hour urinary glucose excretion, geometric mean” value [3, 9] was 27.55 g, the “Change from baseline … (SD)” value [3, 9] was 32.64 (21.32) g and the “Change from baseline … median” value [3, 9] was 28.8 g. The “Change from baseline to day 1 in 24‐hour urinary glucose excretion, geometric mean” value ([3]; T2DM, normal renal function) was 72.31 g, the “Change from baseline … (SD)” value ([3]; T2DM, normal renal function) was 75.12 (24.36) g and the “Change from baseline … median” value ([3]; T2DM, normal renal function) was 68.1 g. The “Change from baseline to day 1 in 24‐hour urinary glucose excretion, geometric mean” value ([3]; T2DM, severe renal impairment) was 10.09 g, the “Change from baseline … (SD)” value ([3]; T2DM, severe renal impairment) was 11.29 (5.81) g and the “Change from baseline … median” value ([3]; T2DM, severe renal impairment) was 10.3 g. For the same compound, the “Change from baseline to day 1 in 24‐hour urinary glucose excretion, geometric mean” value ([3]; healthy, normal renal function) was 46.33 g, the “Change from baseline … (SD)” value ([3]; healthy, normal renal function) was 48.16 (14.04) g and the “Change from baseline … median” value ([3]; healthy, normal renal function) was 45.8 g. For the same compound, the “change from baseline in 24‐hour UGE, 1‐way ANOVA” value (“change … 1‐way ANOVA” below) ([3]; T2DM, mild renal impairment) was 36.0 g, the “change … 1‐way ANOVA” value [3, 9] was 27.6 g and the “change … 1‐way ANOVA” value ([3]; T2DM, normal renal function) was 72.3 g. The “change … 1‐way ANOVA” value ([3]; T2DM, severe renal impairment) was 10.1 g, the “geometric mean change from baseline in 24‐hour percentage inhibition of glucose reabsorption” value ([4]; T2DM, mild renal impairment) was 25.58% and the “geometric mean change from baseline in 24‐hour percentage inhibition of glucose reabsorption” value [4, 9] was 28.84%. For the same compound, the “geometric mean change from baseline in 24‐hour percentage inhibition of glucose reabsorption” value ([4]; T2DM, normal renal function) was 33.34%, the “geometric mean change from baseline in 24‐hour percentage inhibition of glucose reabsorption” value ([4]; T2DM, severe renal impairment) was 24.25% and the “geometric mean change from baseline in 24‐hour percentage inhibition of glucose reabsorption” value ([4]; healthy subjects) was 29.19%. The “Urinary excretion of unchanged drug, share of elimination” value ([5]; human absorption, distribution, metabolism, and excretion studies) was 1.5%, the “median time to maximum concentration (tmax)” value ([5]; oral administration, fasted state, ref data on file, 15, 16) was “approximately 1 hour” and the “terminal elimination half‐life (t1/2)” value ([5]; oral administration, ref data on file, 15, 16) was “approximately 17 hours”. For the same compound, the “dose proportionality in exposure (AUC and Cmax)” value ([5]; over the range of 0.5 to 300 mg, ref data on file, 15, 16) was “dose proportionality”, the Ae96% [6] was “approximately 1%” and the “tolerability of higher oral doses” value [7] was “well tolerated”. For the same compound, the Tmax ([2]; human, plasma, po, 15 mg, median tmax, 15 mg single oral dose, across all groups) was 1 to 1.51 h, the “predicted mean (90%CI) AUC from log‐linear regression vs BSA‐unnormalized eGFR” value ([2]; mild renal impairment (eGFR = 75 mL/min)) was 1585 (1461‐1719) ng·h/mL and the “predicted mean (90%CI) AUC from log‐linear regression vs BSA‐unnormalized eGFR” value ([2]; moderate renal impairment (eGFR = 45 mL/min)) was 1875 (1698‐2071) ng·h/mL. The “predicted mean (90%CI) AUC from log‐linear regression vs BSA‐unnormalized eGFR” value ([2]; normal renal function (eGFR = 105 mL/min)) was 1340 (1194‐1503) ng·h/mL, the “predicted mean (90%CI) AUC from log‐linear regression vs BSA‐unnormalized eGFR” value ([2]; severe renal impairment (eGFR = 15 mL/min)) was 2219 (1907‐2581) ng·h/mL and the subjects experiencing hypoglycemia ([8]; T2DM mild renal impairment group, receiving glyburide) was 1 subject. The subjects experiencing hypoglycemia ([8]; T2DM severe renal impairment group, receiving long‐acting insulin) was 2 subjects, the subjects experiencing hypoglycemia ([8]; all groups (n = 36)) was 3 subjects and the “intensity of AEs” value ([8]; single 15‐mg dose, all AEs) was “mild”. For the same compound, the “deaths, serious AEs, severe AEs, discontinuations due to AEs” value [8, 10] was “no deaths, serious AEs, severe AEs, or temporary or permanent discontinuations due to AEs”, the “laboratory findings, vital signs, ECG findings” value [8, 10] was “no abnormal laboratory findings or changes in vital signs (including postural changes) or ECG findings of clinical significance” and the tolerability [8, 10] was “well tolerated”.
